In test [1] the target is T1, XO (isolated from bovine milk) (Bos taurus, UniProt P80457). Nature of the test: Fluorescence titrations. Conditions: for Kd: binding constant K. In kind it is binding. An outline of the steps: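 Intrinsic fluorescence of bovine milk XO (0.16 U mL−1) titrated with test compound at 0–26.7 μM, at 298, 304 and 310 K. Excitation 280 nm, emission 300–500 nm, slit 5.0 nm. Mixtures equilibrated 30 min before reading. Compound-only control at each concentration; PBS blank for background correction. Final DMSO below 1%.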

The target of test [2] is T1, XO (isolated from bovine milk). The test is described as follows: Enzyme kinetic studies. Format: biochemical. The essentials:
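Bovine milk XO. Reversibility: xanthine held at 0.25 mM, XO varied 0.03–0.15 U mL−1 (five levels), test compound at 0, 10, 20 and 30 μM, velocity plotted against [XO]. Inhibition type: XO 0.025 U mL−1, xanthine 0.0625–0.1875 mM, same compound levels. Lineweaver–Burk double-reciprocal analysis, with linear secondary replots of slope and Y-intercept against [compound].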

For test [3] the target is unchanged. Nature of the test: XO inhibition assay. In kind it is biochemical.
Test [4] shares this target. Nature of the test: Fourier translation infrared spectroscopy, secondary structure of XO. Conditions: XO 0.5 U mL^−1 with AUR. The essentials: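 FT-IR of bovine milk XO (0.5 U mL−1), alone and with test compound (200 μM), at room temperature. Spectra collected over 1800–1400 cm−1 at 4 cm−1 resolution, 128 scans co-added, background subtracted. Secondary-structure fractions quantified by split-peak fitting of the amide I band (1600–1700 cm−1).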

The test system of another test is XO. The settings on record: cited from earlier work.
The mark [5] stands for this setting: 298, 304 and 310 K (taken as constant).

Where two headings read alike, the source gives them in different places.

T1 sequence (P80457 whole entry): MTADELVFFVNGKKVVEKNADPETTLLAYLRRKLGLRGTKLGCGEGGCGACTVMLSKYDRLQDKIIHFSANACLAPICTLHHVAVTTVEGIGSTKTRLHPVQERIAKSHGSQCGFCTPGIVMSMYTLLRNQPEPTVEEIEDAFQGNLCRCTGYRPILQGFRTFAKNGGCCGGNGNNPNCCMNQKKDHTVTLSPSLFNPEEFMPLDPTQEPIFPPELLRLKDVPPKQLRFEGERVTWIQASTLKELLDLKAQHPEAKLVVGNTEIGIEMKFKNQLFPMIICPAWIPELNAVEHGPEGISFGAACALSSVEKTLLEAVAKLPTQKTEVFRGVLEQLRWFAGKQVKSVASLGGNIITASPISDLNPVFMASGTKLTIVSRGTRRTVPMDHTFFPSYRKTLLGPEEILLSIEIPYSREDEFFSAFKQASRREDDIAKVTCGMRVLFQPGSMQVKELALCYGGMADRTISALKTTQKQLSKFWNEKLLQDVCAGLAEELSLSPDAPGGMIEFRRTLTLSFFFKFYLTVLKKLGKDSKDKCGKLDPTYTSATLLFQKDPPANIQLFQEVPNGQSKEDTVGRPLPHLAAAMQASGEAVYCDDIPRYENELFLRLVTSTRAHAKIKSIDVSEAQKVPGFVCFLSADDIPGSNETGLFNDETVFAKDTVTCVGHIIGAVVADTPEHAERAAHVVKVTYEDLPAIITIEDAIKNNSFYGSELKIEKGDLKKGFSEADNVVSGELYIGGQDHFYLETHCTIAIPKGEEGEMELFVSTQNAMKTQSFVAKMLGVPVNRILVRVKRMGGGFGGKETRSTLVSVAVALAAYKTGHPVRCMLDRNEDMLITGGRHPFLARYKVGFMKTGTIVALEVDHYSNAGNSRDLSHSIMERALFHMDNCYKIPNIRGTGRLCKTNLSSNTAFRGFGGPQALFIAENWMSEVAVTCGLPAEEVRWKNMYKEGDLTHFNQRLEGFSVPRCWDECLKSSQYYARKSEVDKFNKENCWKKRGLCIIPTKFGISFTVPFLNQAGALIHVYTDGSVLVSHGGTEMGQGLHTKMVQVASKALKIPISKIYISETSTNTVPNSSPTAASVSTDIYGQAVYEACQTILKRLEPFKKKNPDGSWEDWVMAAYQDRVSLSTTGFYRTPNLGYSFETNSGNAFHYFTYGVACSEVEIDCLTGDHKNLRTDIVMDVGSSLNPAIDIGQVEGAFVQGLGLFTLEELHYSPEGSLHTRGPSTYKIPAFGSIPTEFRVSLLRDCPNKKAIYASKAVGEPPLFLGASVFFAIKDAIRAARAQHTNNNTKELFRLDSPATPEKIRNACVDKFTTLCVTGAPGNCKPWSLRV

Take `O=C1/C(=C/c2ccc(O)c(O)c2)Oc2cc(O)cc(O)c21` [AUR, Aureusidin]: the fluorescence quenching mechanism result in test [1] is “static quenching process”. In test [1] (setting [5]), this compound returned a ΔH of 3.1 kcal/mol and a ΔS of 121.95 J mol^−1 K^−1. Moreover, in test [1] (298 K), the “lg K” value stood at 4.096, the “number of binding sites n” value was 0.977, the “quenching constant Ksv” value is 16190 L/mol and the dissociation constant (Kd) is 80.2 µM. Moreover, in test [1] (304 K), the “lg K” value came out at 4.155, the “number of binding sites n” value worked out at 0.993, the “quenching constant Ksv” value was found to be 15450 L/mol and the ΔG is -8.858 kcal/mol. Besides, the dissociation constant Kd in test [1] (304 K) was 70 µM. Also, in test [1] (310 K), the “lg K” value is listed as 4.184, the “number of binding sites n” value is reported as 1.006, the “quenching constant Ksv” value is 14370 L/mol and the ΔG was -9.032 kcal/mol. This compound showed an equilibrium dissociation constant (Kd) in test [1] (310 K) of 65.4 µM. In addition, in test [2], affinity was put at a Ki of 1.8 µM and the “ratio (α) of Kis to Ki” value was 0.31. Besides, the inhibition type entry in test [2] (Lineweaver–Burk plot, XO 0.025 U mL^−1, AUR 0–30 μM) is “mixed-type (competitive and noncompetitive)”. Further, in test [2] (binding to XO–xanthine complex), the “uncompetitive inhibition constant (Kis)” value was found to be 0.56 µM. The inhibition reversibility entry in test [2] (plots of v vs [XO], AUR 0–30 μM, xanthine 0.25 mM) was “reversible”. Also, in test [3], the IC50 worked out at 7.62 ± 0.401 µM. The “β-Sheet content of XO” value in test [4] (free XO 17.50) was determined as 12.07%. Besides, the “β-Turn content of XO” value in test [4] (free XO 40.37) was found to be 23.31%. Besides, the “α-Helix and random structure content of XO” value in test [4] (free XO 42.13) amounted to 64.62%.
For the compound `O=C1/C(=C/c2ccc(O)c(O)c2)Oc2cc(O)ccc21` [sulfuretin], the concentration for half-maximal inhibition (IC50) in the test on XO (ref 24 (Muzychka et al.)) was 3.1 ± 0.38 µM.
As for `O=c1c(O)c(-c2ccc(O)c(O)c2)oc2cc(O)cc(O)c12` [Quercetin, quercetin], the inhibition type result with XO is reported as “mixed-type”. Moreover, the half-inhibitory concentration (IC50) in the test with XO (ref 18 (Zhang et al.)) was 2.74 ± 0.04 µM.

The values are drawn from publication PMC9827282 (RSC Advances, 2023).
